# Test results published in PubChem BioAssay.
# The source made the active and inactive calls.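 The calls were made as follows, unless noted: active = fluorescence slope after compound addition differing from the mean of all screened samples at 99.7% confidence, in either direction; inactive = the rest.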
# Key:
# [1] = inhibitors of TNFa-induced NFkB p65 translocation, primary screen, imaging, HUVEC, MLSMR starter and 10KST1 sets (AID 438;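 active = inhibition above 20% together with a positive visual image hit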;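 also: compound added about 3h40 before a 20 min TNFalpha stimulation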;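 as to inhibition: signal is the nuclear over cytoplasmic p65 intensity ratio per well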); settings: HUVEC TNFa-induced p65 nuclear translocation; cell count: measured here: nuclei count (cytotoxicity indicator), at 2.08 µM; inhibition: at 2 µM, stronger effect = higher value, 0% TNFa-plus-vehicle, 100% no-TNFa wells
# [2] = inhibitors of E-selectin induction by TNFa, primary screen, imaging, HUVEC, immunofluorescence, MLSMR starter and 10KST1 sets (AID 487;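 active = visually confirmed hit in the image check and inhibition above 20%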;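 as to inhibition: signal is fraction of cell area covered by stained E-selectin grains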;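 as to nuclei count: 100% = median nuclei count of all wells on the same plate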); settings: HUVEC TNFalpha-induced E-selectin immunofluorescence imaging, at 2 µM; inhibition: stronger effect = higher value; nuclei count: measured here: cell number, toxicity
# [3] = DUSP6 inhibitors restoring Erk phosphorylation by chemical complementation, primary imaging in DUSP6-transfected HeLa (AID 609;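 active = compounds giving at least 50% inhibition in the cell-based MKP-3 phosphatase rescue imaging test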;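 as to inhibition: phospho-Erk level distribution per well compared with pooled transfected vehicle control wells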); settings: HeLa MKP-3 transfected, phospho-Erk imaging KS statistic, at 10 µM, cells stimulated with TPA for 15 min
# [4] = biological target: Dual specificity protein phosphatase 6 (Homo sapiens) (UniProt Q16828); test: as above; settings: HeLa MKP-3 transfected, phospho-Erk imaging KS statistic; at 10 µM; stronger effect = higher value; cells stimulated with TPA for 15 min
# Dual specificity protein phosphatase 6 (Homo sapiens), sequence (Q16828 whole entry, looked up): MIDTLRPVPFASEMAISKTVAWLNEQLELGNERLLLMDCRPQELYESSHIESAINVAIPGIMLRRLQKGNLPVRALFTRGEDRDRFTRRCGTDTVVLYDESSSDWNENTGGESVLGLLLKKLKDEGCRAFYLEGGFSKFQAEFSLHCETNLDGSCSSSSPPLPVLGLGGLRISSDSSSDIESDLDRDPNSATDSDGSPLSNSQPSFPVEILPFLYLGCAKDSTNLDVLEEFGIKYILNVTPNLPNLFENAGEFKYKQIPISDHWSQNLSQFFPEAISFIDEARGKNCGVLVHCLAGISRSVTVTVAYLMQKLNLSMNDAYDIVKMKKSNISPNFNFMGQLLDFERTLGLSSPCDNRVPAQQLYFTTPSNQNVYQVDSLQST
# [5] = biological target: Voltage-gated potassium channel subunit beta-2 (Rattus norvegicus) (UniProt P62483); test: KvBeta enzyme negative modulators, primary screen, biochemical, NADPH fluorescence (AID 622;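 active = fluorescence slope higher than the sample average by over 3 SD, cut at about -0.22 in these data, passing the limit was not always enough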;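 also: slope of raw intensity against log time taken from 70 to 1610 s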); settings: recombinant KvBeta, 4-cyanobenzaldehyde reduction, at 10 µM, stronger effect = higher value
# Voltage-gated potassium channel subunit beta-2 (Rattus norvegicus), sequence (P62483 whole entry, looked up): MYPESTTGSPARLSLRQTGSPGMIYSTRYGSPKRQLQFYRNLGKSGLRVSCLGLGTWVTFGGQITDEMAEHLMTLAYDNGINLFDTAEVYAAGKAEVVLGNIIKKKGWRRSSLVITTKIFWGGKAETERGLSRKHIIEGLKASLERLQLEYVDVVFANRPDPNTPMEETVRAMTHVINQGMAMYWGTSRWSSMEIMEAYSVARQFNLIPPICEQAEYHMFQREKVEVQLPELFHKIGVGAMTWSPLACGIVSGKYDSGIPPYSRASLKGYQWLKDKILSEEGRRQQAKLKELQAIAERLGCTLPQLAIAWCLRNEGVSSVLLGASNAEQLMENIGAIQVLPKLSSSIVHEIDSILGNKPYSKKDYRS
# [6] = biological target: Voltage-gated potassium channel subunit beta-2 (Rattus norvegicus) (UniProt P62483); test: KvBeta positive modulators, primary screen, biochemical, NADPH fluorescence (AID 623;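 active = NADPH fluorescence slope more negative than the mean of all samples by about 3 SD, 99.7% confidence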;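 also: fluorescence intensity change per second fitted from 20 to 320 s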); settings: Recombinant KvBeta, NADPH fluorescence decrease slope, 10 min; at 10 µM; stronger effect = lower value
# [7] = biological target: Alpha-2C adrenergic receptor (Homo sapiens) (UniProt P18825); test: modulators of alpha2C/GIRK thallium flux, primary screen, cell-based, HEK293 alpha2C/GIRK1/2 (AID 624); settings: thallium flux BTC fluorescence, at 10 µM, actives lie on both sides;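 also: slope of fluorescence ratio to pre-addition baseline per second over 15 to 24 s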
# Alpha-2C adrenergic receptor (Homo sapiens), sequence (P18825 whole entry, looked up): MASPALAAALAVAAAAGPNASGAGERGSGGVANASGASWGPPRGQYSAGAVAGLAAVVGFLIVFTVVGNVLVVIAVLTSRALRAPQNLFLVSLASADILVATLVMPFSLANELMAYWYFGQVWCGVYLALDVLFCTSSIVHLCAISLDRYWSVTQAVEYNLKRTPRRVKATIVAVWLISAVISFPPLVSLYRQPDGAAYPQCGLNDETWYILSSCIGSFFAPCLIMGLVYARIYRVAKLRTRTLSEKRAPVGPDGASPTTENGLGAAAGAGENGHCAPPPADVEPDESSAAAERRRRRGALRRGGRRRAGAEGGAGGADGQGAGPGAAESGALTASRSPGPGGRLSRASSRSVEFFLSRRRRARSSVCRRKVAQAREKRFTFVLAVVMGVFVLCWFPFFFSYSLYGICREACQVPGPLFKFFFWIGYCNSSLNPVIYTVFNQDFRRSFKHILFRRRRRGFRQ
# [8] = inhibitors of larval lipid processing in zebrafish, primary screen, whole organism, PED6 fluorescence, gall bladder and intestine (AID 686;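 active = a full or partial loss of lipid-probe fluorescence in the fish gall bladder, intestine or both, judged by eye; inactive = no fluorescence loss, or compound toxic to the fish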;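 also: larvae 5 to 7 days old with five fish per well; signal comes from phospholipase A2 cleavage of quenched PED6 carried via bile; overnight exposure to compound and PED6 before scoring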); settings: Zebrafish larvae PED6 lipid processing, fluorescence scoring; screened at 20 µM (by protocol)
# How it was run: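 Also added: quenched phospholipase substrate PED6, 100 nM final, ingested by larvae; System: zebrafish larvae, 5-7 d; Quantity: 5 larvae per well; Compound: 20 µM single dose; Schedule: overnight compound and PED6 incubation; Read-out: visual per-well fluorescence inhibition score; Measured by: By-eye fluorescence microscopy; Medium: E3.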
# [9] = inhibitors of Chlamydomonas gravitaxis, primary screen, whole organism, Chlamydomonas reinhardtii, WT vs cilia-less mutant, absorbance, 96-well (AID 463189;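 active = inhibition at or above 50% relative to wild type and mutant plate controls; inactive = inhibition below 50%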;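 also: 0% = wild type cc124 cells in DMSO and 100% = ciliumless bld1 mutant cells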); settings: OD600 absorbance, 2 days, at 10 µM, stronger effect = higher value
# [10] = measured here: cell density z-score
# [11] = measured here: nuclear c-Myc green intensity z-score
# [12] = measured here: nuclear pErk red intensity z-score, stronger effect = higher value
SMILES,cell count [1],inhibition [1],inhibition [2],nuclei count [2] [%],"z-score [3, 10]","z-score [3, 11]","z-score [3, 12]",inhibition [4],fluorescence slope [5],NADPH fluorescence slope [6],slope [7],outcome [8],inhibition [9]
Cc1ccc(C(=O)C2=C(O)C(=O)N(c3ncccn3)C2c2ccc(Cl)cc2)o1 (stereo not drawn),371,-10.1% (inactive),14.5% (inactive),94.4,-1.13,-0.679,0.195,7.83% (inactive),-0.331 (inactive),-1.3e-05 (inactive),0.00456 (inactive),inactive,5.76% (inactive)
COc1ccc(/C(O)=C2/C(=O)C(=O)N(CCCN(C)C)C2c2ccccc2)cc1OC (stereo not drawn),346,-14.7% (inactive),-317% (inactive),131,-0.204,-0.251,0.0495,9.39% (inactive),-0.386 (inactive),-3.5e-05 (inactive),0.00558 (inactive),inactive,-0.889% (inactive)
CCCOc1ccc(/C(O)=C2/C(=O)C(=O)N(CCN(C)C)C2c2ccncc2)cc1 (stereo not drawn),434,-4.1% (inactive),-139% (inactive),154,1.88,0.199,-1.31,-4.7% (inactive),-0.418 (inactive),-6.3e-05 (inactive),0.00564 (inactive),inactive,8.14% (inactive)
CC1(C)Cc2c(sc3nc4n(c(=N)c23)CCCCC4)CO1,637,-5.2% (inactive),57.2% (inactive),169,-0.678,2.31,-0.487,-7.28% (inactive),-0.414 (inactive),-4.7e-05 (inactive),0.00482 (inactive),inactive,-1.35% (inactive)
COc1ccc(OCC(=O)N2CCN(C(=O)c3cccc4ccccc34)CC2)cc1,413,-2.6% (inactive),-293% (inactive),133,-0.479,0.976,-0.768,3.66% (inactive),-0.448 (inactive),-1.4e-05 (inactive),0.00599 (inactive),inactive,0.794% (inactive)
COc1ccccc1C(=O)NC(=Nc1nc2ccccc2o1)NC(=O)c1ccccc1OC,511,-2.8% (inactive),0.2% (inactive),100,-1.24,-0.586,0.38,-2.91% (inactive),-0.572 (inactive),-9.6e-05 (inactive),0.0126 (inactive),inactive,-7.36% (inactive)
CNC(=O)C1CC(=O)N(Cc2ccccc2)C(=Nc2ccc(OC)cc2)S1 (stereo not drawn),491,-5.2% (inactive),-228% (inactive),127,-1.18,-0.897,1.34,-14% (inactive),-0.496 (inactive),-4.1e-05 (inactive),0.00456 (inactive),inactive,1.87% (inactive)
COCCCn1c2nc3ccccc3nc2c2c(=O)n(CC3CCCO3)cnc21 (stereo not drawn),561,-24.2% (inactive),-93.6% (inactive),148,0.117,-0.113,-0.0537,2.92% (inactive),-0.368 (inactive),-1.9e-05 (inactive),0.00353 (inactive),inactive,9.15% (inactive)
COc1ccc(C(=O)N/C(N)=N/c2nc3ccccc3o2)cc1,557,-12.2% (inactive),-140% (inactive),137,0.0574,0.314,0.889,-3.97% (inactive),-0.499 (inactive),-3.2e-05 (inactive),0.0048 (inactive),inactive,14.5% (inactive)
CCCCCCc1cc2cc(C(=O)NC)c(=N)oc2cc1O,346,-2% (inactive),-68.8% (inactive),90.1,-0.814,2.52,-2.41,13.2% (inactive),-0.446 (inactive),-6.7e-05 (inactive),0 (inactive),inactive,-9.65% (inactive)
Cc1ccc(C2CC(C(F)(F)F)n3ncc(C(N)=O)c3N2)cc1 (stereo not drawn),506,-1.3% (inactive),4.8% (inactive),124,-0.204,-0.144,1.07,-7.79% (inactive),-0.5 (inactive),-8.2e-05 (inactive),0.00506 (inactive),inactive,16.3% (inactive)
